Entries after “also recorded” stand apart in the source; their conditions may differ. Square brackets hold non-standard residues; d marks the D form. Peptide text beside a SMILES is read from it. pGlu = O=C1CC[C@@H](C(=O)O)N1
Experiments:
cGnRH-R-III [1] = molecular target: T1, cGnRH-R-III (Gallus gallus, UniProt Q5EFE0); test: Inositol phosphate assay, cGnRH-R-III transfected COS-7 cells; format: cell-based, chicken
T1 sequence (Q5EFE0 1-419): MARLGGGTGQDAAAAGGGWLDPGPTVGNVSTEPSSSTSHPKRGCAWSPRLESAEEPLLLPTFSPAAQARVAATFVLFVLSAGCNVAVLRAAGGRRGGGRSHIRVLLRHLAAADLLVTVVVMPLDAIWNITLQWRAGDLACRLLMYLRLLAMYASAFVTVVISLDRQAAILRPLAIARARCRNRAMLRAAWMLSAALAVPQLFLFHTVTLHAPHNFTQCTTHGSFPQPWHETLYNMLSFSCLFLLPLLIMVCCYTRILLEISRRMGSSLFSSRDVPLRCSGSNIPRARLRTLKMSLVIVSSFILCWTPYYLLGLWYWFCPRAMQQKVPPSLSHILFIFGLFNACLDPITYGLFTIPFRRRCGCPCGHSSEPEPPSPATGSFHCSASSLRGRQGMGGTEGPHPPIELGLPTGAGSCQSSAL
Method in brief: (§1)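 COS-7 cells were electroporated with a chicken type I or type III GnRH receptor expression construct and grown in DMEM with 10% FCS, 4 mM L-glutamine and penicillin/streptomycin at 37 °C, 5% CO2. After 24 h, cells were labelled 24 h with [3H]-myo-inositol in inositol-free DMEM. They were then washed in 25 mM HEPES-DMEM with 10 mM LiCl and stimulated 1 h at 37 °C with analogue. Antagonist mode included 1 nM GnRH-II. Reactions were stopped with 10 mM formic acid. Total inositol phosphates were eluted from Dowex with 1 M ammonium formate/0.1 M formic acid. Assays were run in triplicate and fitted by non-linear regression.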

cGnRH-R-I [2] = molecular target: T2, cGnRH-R-I (Gallus gallus, UniProt Q9DDC9); test: Inositol phosphate assay, cGnRH-R-I transfected COS-7 cells; format: cell-based, chicken
T2 sequence (Q9DDC9 1-375): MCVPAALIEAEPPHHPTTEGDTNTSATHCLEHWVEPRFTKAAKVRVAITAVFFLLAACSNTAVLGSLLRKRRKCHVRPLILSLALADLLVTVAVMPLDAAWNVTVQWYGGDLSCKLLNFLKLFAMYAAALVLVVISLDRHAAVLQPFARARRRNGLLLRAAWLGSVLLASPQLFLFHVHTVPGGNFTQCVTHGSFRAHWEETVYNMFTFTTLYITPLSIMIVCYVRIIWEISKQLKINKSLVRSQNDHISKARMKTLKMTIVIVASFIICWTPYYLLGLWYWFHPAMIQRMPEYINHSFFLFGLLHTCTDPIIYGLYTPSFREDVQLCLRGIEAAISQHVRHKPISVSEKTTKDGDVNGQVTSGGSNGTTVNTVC
Method in brief: as §1

cGnRH-R-III [3] = molecular target: T1, cGnRH-R-III; test: Whole cell radioligand binding assay, cGnRH-R-III transfected COS-7 cells; parameters: species or system chicken
cGnRH-R-I [4] = molecular target: T2, cGnRH-R-I; test: Whole cell radioligand binding assay, cGnRH-R-I transfected COS-7 cells; parameters: species or system chicken

EC50 (cGnRH-R-III [1]) [nM] | EC50 (cGnRH-R-I [2]) [nM] | fold higher affinity for GnRH-II than for cGnRH-I (cGnRH-R-III [3]) [fold] | fold higher affinity for GnRH-II than for sGnRH-III (cGnRH-R-III [3]) [fold] | inositol phosphate accumulation, GnRH-II relative to cGnRH-I (cGnRH-R-III [1]; cGnRH-R-III transfected cells) | fold higher affinity for GnRH-II than for cGnRH-I (cGnRH-R-I [4]) [fold] | fold higher affinity for GnRH-II than for sGnRH-III (cGnRH-R-I [4]) [fold] | Compound | inositol phosphate production potency, GnRH-II relative to cGnRH-I (cGnRH-R-I [2]; cGnRH-R-I)
21 | 10.3 | – | – | – | – | – | CC(C)C[C@H](NC(=O)[C@H](Cc1c[nH]c2ccccc12)NC(=O)CNC(=O)[C@H](Cc1ccc(O)cc1)NC(=O)[C@H](CO)NC(=O)[C@H](Cc1c[nH]c2ccccc12)NC(=O)[C@H](Cc1c[nH]cn1)NC(=O)[C@@H]1CCC(=O)N1)C(=O)N1CCC[C@H]1C(=O)NCC(N)=O [sGnRH-III] ([pGlu]HWSYGWLPG-NH2) | –
– | – | 35 | 16 | six times more effective | 21 | 16 | GnRH-II ([pGlu]HWSHGWYPG-NH2; ends and bridges not checked; UniProt O43555 24-33, looked up) | four times more potent; also recorded: four times more potently

— article PMC2695661 (The Journal of Endocrinology, 2009)
